Data on 4 molecules can be found in article PMC5034155 (Journal of medicinal chemistry, 2016).

For one data set, the target named is PB1(5) bromodomain (Homo sapiens, UniProt Q86U86). In words: DSF thermal shift, PB1. In kind it is binding. The following applies: fragment screen against PB1(5); confirmed by ITC. A general note: Isothermal titration calorimetry measures the heat released or taken up as one component is titrated into another.
Data set [1] is described as follows: Chemical stability in cell media. The following applies: after one week in cell media at 37°C. In kind it is physicochemical.
The target in a further data set is SMARCA4 (Homo sapiens, UniProt P51532). Kind of data set: SMARCA4 FRAP assay. The data set is classed as cell-based. In outline: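 Run like the SMARCA2 FRAP: U2OS cells treated with the HDAC inhibitor SAHA to induce hyperacetylation, transfected with a GFP-tagged bromodomain construct, and exposed to test compound. Chromatin displacement is read as the fluorescence recovery half-time after photobleaching.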

Data set [2] deals with C2C12 and C3H10T1/2 cells. Kind of data set: MTT cell viability assay. The conditions noted are these: up to 50 μM dose, 72 hours. In kind it is cell-based. A general note: Tetrazolium assays rely on reduction of a dye to a coloured formazan, in cell work by metabolically active cells.
For data set [3], the system named is C3H10T1/2 mesenchymal cells. In words: Adipocyte differentiation. The data set is classed as cell-based. The following applies: 20 μM.
Data set [4] relates to clear cell renal cell carcinoma cell lines (786-O and Rcc4). In words: ccRCC cell line proliferation. The data set is classed as cell-based. The following applies: 786-O (wild type PB1) and Rcc4 (PB1 downregulation).
Data set [5] has as its system non-family VIII bromodomains. Kind of data set: BROMOscan profiling from DiscoveRx. In kind it is binding.
In data set [6] the test system is non-family VIII bromodomains. In words: Tm shift panel of 40 bromodomain proteins. The data set is classed as binding.
In the next data set the test system is Family VIII bromodomains. Kind of data set: Isothermal Titration Calorimetry, Family VIII bromodomains. The data set is classed as binding.
The target in another data set is GFP-SMARCA2 in U2OS (Homo sapiens, UniProt P51531). Kind of data set: SMARCA2 FRAP assay. The data set is classed as cell-based. The following applies: U2OS treated with SAHA.
The next data set deals with GFP-PB1 (Homo sapiens, UniProt Q86U86). Kind of data set: PB1 FRAP assay. In kind it is cell-based. The conditions noted are these: SAHA treated. In outline: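 GFP-tagged PB1 (wild type or N263A / N707F acetyl-lysine-site mutants) expressed by transfection in cells pretreated with SAHA (2.5 μM) to hyperacetylate chromatin. Test compound given at several doses. Read-out is the half-time (t½) of fluorescence recovery after photobleaching, averaged from individual recovery curves of at least 20 cells per group with SEM. p-values are relative to wild type with SAHA.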
GFP-PB1, sequence (Q86U86 whole entry): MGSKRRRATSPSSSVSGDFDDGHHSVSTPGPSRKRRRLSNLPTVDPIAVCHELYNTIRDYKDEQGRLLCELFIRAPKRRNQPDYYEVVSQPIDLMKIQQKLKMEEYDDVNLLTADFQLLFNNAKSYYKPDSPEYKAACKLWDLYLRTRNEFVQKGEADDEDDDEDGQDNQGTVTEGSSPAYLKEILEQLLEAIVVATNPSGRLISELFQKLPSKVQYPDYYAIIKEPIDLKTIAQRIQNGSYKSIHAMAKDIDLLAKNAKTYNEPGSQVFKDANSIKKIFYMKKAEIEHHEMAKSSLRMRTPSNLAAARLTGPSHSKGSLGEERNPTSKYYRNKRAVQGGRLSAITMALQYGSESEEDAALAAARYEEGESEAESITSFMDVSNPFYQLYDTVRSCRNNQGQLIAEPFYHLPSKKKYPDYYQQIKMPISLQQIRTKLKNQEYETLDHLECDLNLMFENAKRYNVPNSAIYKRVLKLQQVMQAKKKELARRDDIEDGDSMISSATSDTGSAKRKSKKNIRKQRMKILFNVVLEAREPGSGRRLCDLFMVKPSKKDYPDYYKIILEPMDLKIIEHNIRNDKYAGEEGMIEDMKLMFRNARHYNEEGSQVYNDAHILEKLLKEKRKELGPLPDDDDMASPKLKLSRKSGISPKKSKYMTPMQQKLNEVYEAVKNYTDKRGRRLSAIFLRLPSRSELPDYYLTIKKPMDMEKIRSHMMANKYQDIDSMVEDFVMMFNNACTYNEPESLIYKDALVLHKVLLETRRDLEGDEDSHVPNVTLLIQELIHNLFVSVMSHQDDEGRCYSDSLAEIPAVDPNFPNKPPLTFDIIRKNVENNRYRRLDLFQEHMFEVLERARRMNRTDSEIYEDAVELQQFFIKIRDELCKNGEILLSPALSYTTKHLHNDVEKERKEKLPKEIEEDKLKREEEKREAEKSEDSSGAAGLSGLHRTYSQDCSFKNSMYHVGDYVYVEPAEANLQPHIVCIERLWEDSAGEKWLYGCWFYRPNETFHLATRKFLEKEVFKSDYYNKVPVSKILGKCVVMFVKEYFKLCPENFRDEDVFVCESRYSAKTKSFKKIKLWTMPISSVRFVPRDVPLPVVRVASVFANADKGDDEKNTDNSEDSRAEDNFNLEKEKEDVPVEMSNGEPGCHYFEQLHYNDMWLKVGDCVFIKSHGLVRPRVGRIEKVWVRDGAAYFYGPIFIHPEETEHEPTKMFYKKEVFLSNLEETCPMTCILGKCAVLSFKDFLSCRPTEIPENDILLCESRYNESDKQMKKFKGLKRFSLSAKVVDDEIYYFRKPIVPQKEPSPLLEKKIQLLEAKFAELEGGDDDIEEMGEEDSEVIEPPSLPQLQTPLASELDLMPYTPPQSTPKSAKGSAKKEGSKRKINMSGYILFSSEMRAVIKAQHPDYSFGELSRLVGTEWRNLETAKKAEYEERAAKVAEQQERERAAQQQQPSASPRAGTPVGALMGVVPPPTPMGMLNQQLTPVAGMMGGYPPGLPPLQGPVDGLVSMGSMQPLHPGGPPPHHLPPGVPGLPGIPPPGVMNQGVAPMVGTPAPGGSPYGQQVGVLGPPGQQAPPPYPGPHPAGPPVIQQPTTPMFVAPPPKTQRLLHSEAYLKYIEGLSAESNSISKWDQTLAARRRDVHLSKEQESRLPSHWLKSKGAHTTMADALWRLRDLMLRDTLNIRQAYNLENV

SMARCA4, sequence (P51532 whole entry): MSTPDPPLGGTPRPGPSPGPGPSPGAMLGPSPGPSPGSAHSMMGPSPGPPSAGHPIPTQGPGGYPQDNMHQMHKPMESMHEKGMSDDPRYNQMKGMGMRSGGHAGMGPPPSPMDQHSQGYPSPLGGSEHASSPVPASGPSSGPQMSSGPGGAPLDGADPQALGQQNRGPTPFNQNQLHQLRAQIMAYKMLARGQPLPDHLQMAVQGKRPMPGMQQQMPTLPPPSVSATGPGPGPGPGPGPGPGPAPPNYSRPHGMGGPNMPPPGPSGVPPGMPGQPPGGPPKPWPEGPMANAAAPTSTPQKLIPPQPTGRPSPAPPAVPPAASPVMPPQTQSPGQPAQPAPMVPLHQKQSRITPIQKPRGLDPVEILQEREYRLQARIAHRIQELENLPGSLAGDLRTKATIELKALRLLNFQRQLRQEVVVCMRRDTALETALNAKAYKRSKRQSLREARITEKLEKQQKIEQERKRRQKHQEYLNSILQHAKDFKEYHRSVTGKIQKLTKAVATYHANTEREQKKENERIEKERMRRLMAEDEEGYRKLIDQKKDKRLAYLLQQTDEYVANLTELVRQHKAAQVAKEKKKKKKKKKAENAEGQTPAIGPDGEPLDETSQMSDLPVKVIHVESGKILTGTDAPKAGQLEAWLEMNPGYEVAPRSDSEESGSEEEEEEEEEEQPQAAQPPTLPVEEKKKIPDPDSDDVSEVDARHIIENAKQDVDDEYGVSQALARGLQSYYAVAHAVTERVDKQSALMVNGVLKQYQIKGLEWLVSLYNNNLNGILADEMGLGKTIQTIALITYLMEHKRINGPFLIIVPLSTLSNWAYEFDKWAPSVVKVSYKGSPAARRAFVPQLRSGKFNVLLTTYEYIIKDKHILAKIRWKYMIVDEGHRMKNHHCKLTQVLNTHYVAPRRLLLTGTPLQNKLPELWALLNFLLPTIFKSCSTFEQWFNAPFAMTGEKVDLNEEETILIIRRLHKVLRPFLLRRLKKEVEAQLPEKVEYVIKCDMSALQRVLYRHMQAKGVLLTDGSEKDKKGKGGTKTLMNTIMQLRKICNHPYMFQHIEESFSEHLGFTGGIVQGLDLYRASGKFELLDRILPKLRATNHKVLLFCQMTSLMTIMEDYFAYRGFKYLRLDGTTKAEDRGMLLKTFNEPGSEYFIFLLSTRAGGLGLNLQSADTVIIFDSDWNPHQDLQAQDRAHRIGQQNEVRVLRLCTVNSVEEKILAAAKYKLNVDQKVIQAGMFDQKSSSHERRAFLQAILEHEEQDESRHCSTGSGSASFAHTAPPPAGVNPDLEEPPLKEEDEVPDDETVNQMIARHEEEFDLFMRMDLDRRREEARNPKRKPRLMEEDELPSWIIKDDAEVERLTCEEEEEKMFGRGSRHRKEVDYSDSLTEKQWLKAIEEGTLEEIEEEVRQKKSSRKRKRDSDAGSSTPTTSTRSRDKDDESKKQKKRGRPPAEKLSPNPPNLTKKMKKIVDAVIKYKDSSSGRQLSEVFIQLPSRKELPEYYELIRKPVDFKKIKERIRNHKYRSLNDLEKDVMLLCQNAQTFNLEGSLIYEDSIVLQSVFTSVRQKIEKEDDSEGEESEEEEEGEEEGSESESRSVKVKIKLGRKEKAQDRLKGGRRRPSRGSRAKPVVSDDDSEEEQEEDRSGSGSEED
PB1(5) bromodomain, sequence (Q86U86 653-763 limits assumed): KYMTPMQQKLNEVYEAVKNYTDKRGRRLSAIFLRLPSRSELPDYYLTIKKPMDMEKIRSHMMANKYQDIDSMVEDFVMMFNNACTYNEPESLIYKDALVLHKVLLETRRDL
GFP-SMARCA2 in U2OS, sequence (P51531 1-1572 isoform P51531-2): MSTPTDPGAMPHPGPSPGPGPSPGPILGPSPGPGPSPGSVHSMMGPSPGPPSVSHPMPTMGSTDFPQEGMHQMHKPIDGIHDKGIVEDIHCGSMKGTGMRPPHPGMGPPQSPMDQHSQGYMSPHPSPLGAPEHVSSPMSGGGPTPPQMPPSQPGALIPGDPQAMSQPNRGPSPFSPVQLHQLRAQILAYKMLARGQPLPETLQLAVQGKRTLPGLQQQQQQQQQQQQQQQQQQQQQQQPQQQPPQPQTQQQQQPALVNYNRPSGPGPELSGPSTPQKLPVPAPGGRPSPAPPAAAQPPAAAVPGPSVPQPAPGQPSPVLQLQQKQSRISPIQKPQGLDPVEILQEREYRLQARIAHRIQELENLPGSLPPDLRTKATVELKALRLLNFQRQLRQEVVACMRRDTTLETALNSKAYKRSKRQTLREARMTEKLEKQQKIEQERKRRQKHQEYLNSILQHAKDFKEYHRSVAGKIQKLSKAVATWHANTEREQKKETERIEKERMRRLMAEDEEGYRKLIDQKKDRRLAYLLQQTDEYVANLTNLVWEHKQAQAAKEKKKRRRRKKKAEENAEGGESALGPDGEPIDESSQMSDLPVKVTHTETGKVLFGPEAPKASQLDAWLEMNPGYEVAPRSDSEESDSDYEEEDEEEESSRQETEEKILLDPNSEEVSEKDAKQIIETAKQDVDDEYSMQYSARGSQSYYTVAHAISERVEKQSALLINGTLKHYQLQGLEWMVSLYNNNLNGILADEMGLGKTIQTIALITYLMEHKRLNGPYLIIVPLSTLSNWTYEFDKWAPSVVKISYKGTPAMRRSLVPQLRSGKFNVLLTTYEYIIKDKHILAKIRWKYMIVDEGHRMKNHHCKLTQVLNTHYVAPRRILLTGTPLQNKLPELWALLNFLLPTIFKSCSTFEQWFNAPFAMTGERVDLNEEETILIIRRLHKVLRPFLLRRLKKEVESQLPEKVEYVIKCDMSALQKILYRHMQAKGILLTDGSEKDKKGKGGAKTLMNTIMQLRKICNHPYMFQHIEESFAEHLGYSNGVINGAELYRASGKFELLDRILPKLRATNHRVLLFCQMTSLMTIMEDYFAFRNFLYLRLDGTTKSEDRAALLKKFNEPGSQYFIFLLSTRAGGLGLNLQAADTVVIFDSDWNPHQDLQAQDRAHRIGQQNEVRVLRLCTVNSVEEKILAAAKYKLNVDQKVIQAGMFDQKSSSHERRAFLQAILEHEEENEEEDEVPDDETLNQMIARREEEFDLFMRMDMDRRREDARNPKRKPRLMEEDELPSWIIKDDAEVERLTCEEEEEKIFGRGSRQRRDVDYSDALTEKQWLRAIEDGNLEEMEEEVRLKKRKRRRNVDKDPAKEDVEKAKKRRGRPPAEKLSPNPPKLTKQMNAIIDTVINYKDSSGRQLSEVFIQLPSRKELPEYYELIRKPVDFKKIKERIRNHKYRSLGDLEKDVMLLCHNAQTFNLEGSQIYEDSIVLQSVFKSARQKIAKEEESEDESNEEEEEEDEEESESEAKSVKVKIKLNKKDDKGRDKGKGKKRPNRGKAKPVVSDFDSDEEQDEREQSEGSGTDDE

On to `O=C(O)c1ccccc1O` [Compound 1, salicylic acid], for which the “fragment screen hit quality (DSF)” value at PB1(5) bromodomain was “weak, but highly ligand efficient hit”.
Take `O=C(/C=C/N1C[C@H]2C[C@@H]1CN2c1ccccn1)c1ccccc1O` [Compound 16, (E)-1-(2-hydroxyphenyl)-3-((1R,4R)-5-(pyridin-2-yl)-2,5-diazabicyclo[2.2.1]heptan-2-yl)prop-2-en-1-one]: in [1], the compound recovered entry is “Greater than 90%”. Moreover, the “SMARCA4 in cell target engagement (FRAP)” value on SMARCA4 is “confirmed”. Besides, in data set [2], the “cytotoxic effect (MTT cell viability)” value is given as “did not have significant cytotoxic effect”. In addition, in data set [3], the inhibition of adipogenesis result is recorded as “Near complete inhibition”. Moreover, the “effect on cell line proliferation” value in data set [4] is recorded as “did not show any effect”.
For `O=C(/C=C/N1[C@H]2CC[C@@H]1c1ncnc(NC3CC3)c1C2)c1ccccc1O` [Compound 17], in data set [5], the “selectivity over non-family VIII bromodomains, BROMOscan” value is “not active”. For the same molecule, the “SMARCA4 in cell target engagement (FRAP)” value on SMARCA4 is given as “confirmed”. For the same molecule, in data set [6], the “selectivity over non-family VIII bromodomains, Tm shift panel” value is given as “not active”. For the same molecule, the “binding to Family VIII bromodomains by ITC” value in the data set with Family VIII bromodomains was “potent binder to most of the Family VIII bromodomains”. The “effect on cell line proliferation” value in data set [4] was “did not show any effect”. For the same molecule, on GFP-SMARCA2 in U2OS, the “FRAP half-recovery time (t1/2) of GFP-SMARCA2” value is listed as “accelerated FRAP half-recovery time (t1/2) significantly in a dose dependent manner”. In addition, the “displacement of GFP-PB1 from chromatin (FRAP)” value at GFP-PB1 (1 μM) is listed as “able to displace PB1 from chromatin”.
Consider `C#CCNc1ccnc(N2C[C@H]3C[C@@H]2CN3/C=C/C(=O)c2cccc(OC)c2O)n1` [Compound 18], for which the “half-recovery time of GFP-PB1 (FRAP)” value on GFP-PB1 was “no effect”.
